Assay outcomes: PubChem, several laboratories
Rows were chosen to be rich in hits. Some 4.8% of all compounds tested hit in one or more screens of this group.
NALP1 yeast inh – inhibitors of NALP1 inflammasome in yeast; S. cerevisiae NALP1/ASC/caspase-1 growth, X-gal OD620, 72 h; inhibition, % at 10 µM; 280,000 compounds, 0.61% hits; AID 2071; in the data active means inhibition mostly above about 24%, no sharp cut-off; inactive means mostly below about 32%
ALR inh – inhibitors of human sulfhydryl oxidase ALR; P55789; inhibition, % (test concentration not listed); 290,000 compounds, 3.8% hits; purified ALR, DTT oxidation, H2O2 HRP-luminol luminescence;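 active means mean replicate inhibition above about 79%, with every replicate also reaching it, limit read from the data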
Target sequence (P55789 whole entry, looked up): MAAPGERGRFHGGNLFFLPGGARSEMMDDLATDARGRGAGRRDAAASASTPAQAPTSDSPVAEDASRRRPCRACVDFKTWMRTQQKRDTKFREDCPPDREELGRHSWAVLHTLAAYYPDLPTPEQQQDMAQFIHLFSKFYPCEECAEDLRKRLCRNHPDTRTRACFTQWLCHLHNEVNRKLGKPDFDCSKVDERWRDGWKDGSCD
ATG4B inh – inhibitors of human ATG4B cysteine protease. Q9Y4P1. ATG4B cleavage of LC3-PLA2, NBD-HPC fluorescence, 1 h. inhibition, % at 8.33 µM. 340,000 compounds, 0.51% hits. AID 504462; in the data active means inhibition above about 40%
Target sequence (Q9Y4P1 whole entry, looked up): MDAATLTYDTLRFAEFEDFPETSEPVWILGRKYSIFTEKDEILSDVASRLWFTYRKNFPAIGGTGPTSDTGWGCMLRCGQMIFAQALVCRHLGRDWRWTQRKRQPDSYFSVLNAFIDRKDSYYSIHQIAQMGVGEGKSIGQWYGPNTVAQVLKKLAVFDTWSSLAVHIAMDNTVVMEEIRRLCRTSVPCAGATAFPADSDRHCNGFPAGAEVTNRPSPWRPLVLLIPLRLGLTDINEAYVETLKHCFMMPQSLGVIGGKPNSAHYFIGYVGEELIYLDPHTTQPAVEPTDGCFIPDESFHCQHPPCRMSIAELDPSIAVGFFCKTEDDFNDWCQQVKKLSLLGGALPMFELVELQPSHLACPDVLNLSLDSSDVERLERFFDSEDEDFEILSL
Calb FLC – C. albicans growth modulation with fluconazole | C. albicans CaCi-2 + fluconazole, Alamar Blue growth, 48 h | growth inhibition, % (no concentration beside the values) | 300,000 compounds, 0.57% hits;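 active means growth inhibition above about 58% in most replicates, limit read from the data, passing the limit was not always enough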;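 further: all wells also contain fluconazole at 8 µg/ml as a sub-toxic cotreatment; 0% = median of DMSO wells and 100% = median of geldanamycin control wells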
NALP3 yeast inh – NALP3 inhibition in yeast | inhibition, % at 10 µM | 330,000 compounds, 0.39% hits | AID 2825 | Yeast reconstituted NLRP3/ASC/caspase-1, beta-gal luminescence, 24 h;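 active means inhibition of 50% or more; inactive means inhibition below 50%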;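 further: plate controls were induced DMSO wells for no effect and uninduced yeast grown without galactose for full effect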
UCH37 inh – blocks the human deubiquitinase UCH37. Q9Y5K5. purified proteasome/UCH37, Ub-AMC cleavage fluorescence. inhibition, % (concentration not given with the values). 330,000 compounds, 0.33% hits. AID 588478;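 active means mean inhibition over replicate wells above about 20%, limit read from the data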;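 further: 0% = compound-free wells with enzyme and 100% = wells lacking proteasome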
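system = Proteasome-associated human UCH37 deubiquitinase | amount = 0.15 nM proteasome as dispensed | medium = pH 7.4 Tris-HCl (50 mM) with ovalbumin, ATP-MgCl2, DTT | incubation = 30 min preincubation with enzyme, 25 min cleavage at room temperature | detection = AMC fluorescence 355/460 nm | read-out basis = percent inhibition | controls = no-proteasome and no-compound wells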
Numbers without * were called inactive; ? = inconclusive; · = no result given.

SMILES	NALP1 yeast inh	ALR inh	ATG4B inh	Calb FLC	NALP3 yeast inh	UCH37 inh
CC(Sc1nc(N)cc(=O)[nH]1)C(=O)Nc1sc2c(c1C#N)CCCC2 (centres undefined)	-4	92*	-5	42	1	5
C=CCn1c(C)c(/C=C/c2cc[n+](C)cc2)c2ccccc21	8	74	0	-10	7	·
COCc1cc(C)n(CC(=O)NN=Cc2ccc(-c3ccc(Cl)c(C(=O)O)c3)o2)c(=O)c1C#N	·	·	·	·	·	-35
CN1/C(=C/C2CC(=O)N(c3cccc4ccccc34)C2=O)C(C)(C)c2ccccc21 (centres undefined)	7	-5	9	12	0	3
CC(=O)Nc1cccc(C(C)=NNC(=O)c2cc(-c3ccncc3)nc3ccccc23)c1	·	·	·	·	·	1
CC(=O)ON=C(c1nonc1N)N(C)C	·	·	·	·	·	3
S=C(NCCCN1CCOCC1)N1CCN(c2ccccc2)CC1	4	98*	-9	4	-1	1
CN(C)C=Nc1sc2c(c1C#N)CCCCC2	·	·	·	·	·	6
O=S(=O)(c1cccc2cccnc12)N1CCOCC1	31	-5	-6	-5	6	3
Cc1ccc(C(=O)/C=C\C(=O)c2ccc(C)cc2)cc1	66	98*	-6	47	·	3
O=C(Nc1ccccn1)c1nc(-c2ccccc2)n(-c2ccccc2)n1	28	-3	2	11	6	3
COCCCNC(=S)NN=Cc1ccc(OC)cc1	·	·	·	·	·	6
CCc1nc(SCC(=O)N2c3ccccc3CC2C)c2c(C)c(C)sc2n1 (centres undefined)	19	15	83*	-1	22	6
CN(C1=C(NC(=O)c2ccccc2)C(=O)c2ccccc2C1=O)C1CCS(=O)(=O)C1 (centres undefined)	43*	·	·	?	-13	49*
CC(C)(C)C1=CC(=O)C(=O)C(C(C)(C)C)=C1	51*	-8	-9	-44	-8	1
Nc1nc(N)nc(-c2ccc([N+](=O)[O-])o2)n1	·	·	-6	·	·	3
CCN(CC)Cc1c(C(=O)NN=Cc2cccs2)nnn1-c1nonc1N	·	·	·	·	·	8
COc1cc(/C=N/N2CCN(Cc3ccc(C)cc3)CC2)cc(OC)c1O	8	99*	-14	1	22	·
COc1cc(C2NC(=O)NC(C)=C2C(=O)OC(C)C)ccc1OC(=O)c1ccco1 (centres undefined)	0	-4	2	2	15	4
CCCCc1ccc(NC(=O)CSCc2cc(=O)[nH][nH]2)cc1	7	79*	-8	-11	6	0
Cc1ccc(N=CNc2ccc(C)cc2C)c(C)c1	41*	-10	2	-1	10	2
COc1ccc(Nc2nc(NCc3ccco3)nc(NN=Cc3ccccc3)n2)cc1	·	·	·	·	·	-2
Oc1ccc(-c2n[nH]c(=S)n2Cc2ccco2)cc1	-10	91*	9	-1	6	5
CC(CC(=O)Nc1ccc2c(c1)OCCO2)=NNC(=O)COc1ccccc1	·	·	·	·	·	-1
COc1cc([N+](=O)[O-])c(N2CCOCC2)c([N+](=O)[O-])c1OC	42*	7	0	20	5	7
SMILES	NALP1 yeast inh	ALR inh	ATG4B inh	Calb FLC	NALP3 yeast inh	UCH37 inh
O=C(Nc1ccccc1)C1CC2CCC1C2 (centres undefined)	24	-2	-5	-8	5	4
Cc1nnc2sc(-c3csc4c3CCCC4)nn12	0	·	-8	?	-45	1
O=C(NNc1ccccc1)C(=O)NNS(=O)(=O)c1ccc(CCCl)cc1	4	99*	-5	86*	15	3
COc1cccc(OCc2cc(C=Nn3cncn3)ccc2OC)c1	·	·	·	·	·	0
CSC(=NS(=O)(=O)c1cccs1)Nc1ccc(N2CCOCC2)cc1	·	·	·	·	·	-1
Fc1ccc(-c2noc(-c3ccc4c(c3)CCO4)n2)cc1	20	1	0	-1	4	0
C/C=C/C(=O)Nc1nnc(-c2ccccc2C)s1	-4	98*	6	-14	22	2
O=C(O)CCC(=NNC(=O)c1ccc(-c2ccccc2)cc1)c1ccccc1	·	·	·	·	·	4
COc1ccc2cc(C3C(C#N)=C(N)OC(C)=C3C(C)=O)c(Cl)nc2c1 (centres undefined)	-5	96*	-10	15	16	-6
O=c1[nH]c(S)c(/C=C2\C=Nc3ccccc32)s1	-6	99*	-9	24	30	10
CC12CCC(C(=O)N(CSC(=S)NN=Cc3ccccc3Cl)C1=O)C2(C)C (centres undefined)	·	·	·	·	·	7
O=C(CCc1ccccc1)OCC(=O)c1ccc([N+](=O)[O-])cc1	0	-2	2	3	3	0
CCN1CCSc2ccc(C(=O)NCc3ccccc3Br)cc21	-2	6	38	-5	0	-48
CC(C)CCc1c(O)nc(SCC(C)C)[nH]c1=O	-2	89*	6	0	17	-1
Cc1cc(C)c2c(c1)C(=NN=c1sc3ccccc3n1C)C(=O)N2	·	·	·	·	·	7
CC(=NNC(=O)c1ccc(CSc2nncn2C)cc1)c1ccc(C#N)cc1	·	·	·	·	·	2
O=[N+]([O-])c1ccc(C2CCCCC2=NOCc2cccc(F)c2)c([N+](=O)[O-])c1 (centres undefined)	·	·	·	·	·	6
CC1(C(=O)O)CCC(C(=O)Nc2ccccc2O)C1(C)C (centres undefined)	13	86*	3	4	20	3
CCCN(CCC)c1ccc(CC(=O)NC(C)Cc2ccccc2)cc1 (centres undefined)	6	98*	3	3	11	-1
O=C(CON=Cc1ccc2c(c1)OCO2)Nc1cccc(Br)c1	·	·	·	·	·	3
Cc1nc2ccccn2c1C(=O)N/N=C/c1ccc([N+](=O)[O-])o1	-21	-21	-4	100*	25	·
Nn1c(SCC(=O)Nc2nc3ccccc3s2)nncc1=O	30	98*	-2	0	6	·
O=C(NN=Cc1cccnc1)c1cc(Br)ccc1O	·	·	·	·	·	6
COC(=O)c1[nH]c2cc(OC)ccc2c1N=CN(C)C	24	88*	-6	0	1	3
CSc1ccccc1NC(=O)CON=C(C)c1cc2ccccc2o1	·	·	·	·	·	-1
O=c1cc(CO)oc(C(Nc2ccccn2)c2cccc(F)c2)c1O (centres undefined)	36	98*	2	-19	7	7
CC(=O)c1ccc(NC(=O)CCCC(=O)c2ccccc2)cc1	-4	7	-4	1	16	2
